This note sets out measurements from ChEMBL document CHEMBL4043311, “Developing Equipotent Teixobactin Analogues against Drug-Resistant Bacteria and Discovering a Hydrophobic Interaction between Lipid II and Teixobactin” (J Med Chem, 2018).

Values after ≈ are worked out from the molar mass of the structure shown.

In the experiment the test system is Staphylococcus aureus. Nature of the experiment: Antibacterial activity against methicillin-resistant Staphylococcus aureus BAA-1695 after 20 hrs by broth microdilution method. It counts as functional. The settings on record: BAA-1695, 20 h. The procedure, abridged: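 Broth microdilution per CLSI in cation-adjusted Mueller-Hinton broth with 0.002% polysorbate 80. Analogues were made up as 10 mg/mL DMSO stocks, then diluted in MHB. Inoculum approx. 5×10^5 cells/mL. Incubated 20 h at 37°C; MIC taken as the lowest concentration with no visible growth. Run three times.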
For the compound `CC[C@H](C)[C@H](NC(=O)[C@H](N)Cc1ccccc1)C(=O)N[C@@H](COP(=O)(O)O)C(=O)N[C@H](CCC(N)=O)C(=O)N[C@@H](C(=O)N[C@H](C(=O)N[C@@H](CO)C(=O)N[C@H]1C(=O)N[C@@H](C)C(=O)N[C@@H](CCCNC(=N)N)C(=O)N[C@@H]([C@@H](C)CC)C(=O)O[C@H]1C)[C@@H](C)CC)C(C)C`, the MIC (in general, the lowest concentration found to suppress growth) is greater than 32 µg/mL.
`CC[C@@H](C)[C@@H](NC(=O)[C@@H](CCC(=O)NCCN(C)C)NC(=O)[C@H](CO)NC(=O)[C@@H](NC(=O)[C@H](N)Cc1ccc(-c2ccccc2)cc1)[C@@H](C)CC)C(=O)N[C@H](C(=O)N[C@@H](CO)C(=O)N[C@H]1C(=O)N[C@@H](C)C(=O)N[C@@H](CCCCN)C(=O)N[C@@H]([C@@H](C)CC)C(=O)O[C@H]1C)[C@@H](C)CC` yielded a minimum inhibitory concentration (MIC) of 2 µg/mL (≈ 1.48 µM).
In the case of `CC[C@@H](C)[C@@H](NC(=O)[C@@H](CCC(N)=O)NC(=O)[C@H](CO)NC(=O)[C@@H](NC(=O)[C@H](N)Cc1ccc(N)cc1)[C@@H](C)CC)C(=O)N[C@H](C(=O)N[C@@H](CO)C(=O)N[C@H]1C(=O)N[C@@H](C)C(=O)N[C@@H](CCCNC(=N)N)C(=O)N[C@@H]([C@@H](C)CC)C(=O)O[C@H]1C)[C@@H](C)CC` it was greater than 32 µg/mL; in that of `CC[C@@H](C)[C@@H](NC(=O)[C@@H](CCC(N)=O)NC(=O)[C@H](CO)NC(=O)[C@@H](NC(=O)[C@H](N)Cc1ccc(-c2ccc(C)cc2)cc1)[C@@H](C)CC)C(=O)N[C@H](C(=O)N[C@@H](CO)C(=O)N[C@H]1C(=O)N[C@@H](C)C(=O)N[C@@H](CCCCN)C(=O)N[C@@H]([C@@H](C)CC)C(=O)O[C@H]1C)[C@@H](C)CC`, 0.5 µg/mL (≈ 0.387 µM).
In the case of `CC[C@@H](C)[C@@H](NC(=O)[C@@H](CCC(N)=O)NC(=O)[C@H](CO)NC(=O)[C@@H](NC(=O)C(Cc1ccccc1)NC)[C@@H](C)CC)C(=O)N[C@H](C(=O)N[C@@H](CO)C(=O)N[C@H]1C(=O)N[C@@H](C)C(=O)N[C@@H](CCCNC(=N)N)C(=O)N[C@@H]([C@@H](C)CC)C(=O)O[C@H]1C)[C@@H](C)CC` (some centres undefined) it was 2 µg/mL (≈ 1.61 µM); in that of `CC[C@@H](C)[C@@H](NC(=O)[C@@H](CCC(N)=O)NC(=O)[C@H](CO)NC(=O)[C@@H](NC(=O)[C@H](N)Cc1ccc(-c2ccc(C(F)(F)F)cc2)cc1)[C@@H](C)CC)C(=O)N[C@H](C(=O)N[C@@H](CO)C(=O)N[C@H]1C(=O)N[C@@H](C)C(=O)N[C@@H](CCCCN)C(=O)N[C@@H]([C@@H](C)CC)C(=O)O[C@H]1C)[C@@H](C)CC`, 0.5 µg/mL (≈ 0.371 µM).
`CC[C@@H](C)[C@@H](NC(=O)[C@@H](CCC(N)=O)NC(=O)[C@H](CO)NC(=O)[C@@H](N)[C@@H](C)CC)C(=O)N[C@H](C(=O)N[C@@H](CO)C(=O)N[C@H]1C(=O)N[C@@H](C)C(=O)N[C@@H](CCCNC(=N)N)C(=O)N[C@@H]([C@@H](C)CC)C(=O)O[C@H]1C)[C@@H](C)CC` came in with a minimum inhibitory concentration (MIC) greater than 32 µg/mL.
In the case of `CC[C@@H](C)[C@@H](NC(=O)[C@@H](CCC(N)=O)NC(=O)[C@H](CO)NC(=O)[C@@H](NC(=O)[C@H](N)Cc1ccc(O[C@H]2O[C@@H](CO)[C@@H](O)[C@@H](O)[C@@H]2O)cc1)[C@@H](C)CC)C(=O)N[C@H](C(=O)N[C@@H](CO)C(=O)N[C@H]1C(=O)N[C@@H](C)C(=O)N[C@@H](CCCNC(=N)N)C(=O)N[C@@H]([C@@H](C)CC)C(=O)O[C@H]1C)[C@@H](C)CC` it was greater than 32 µg/mL; in that of `CC[C@@H](C)[C@@H](NC(=O)[C@@H](CCCNC(=N)N)NC(=O)[C@H](CO)NC(=O)[C@@H](NC(=O)[C@H](N)Cc1ccc(-c2ccccc2)cc1)[C@@H](C)CC)C(=O)N[C@H](C(=O)N[C@@H](CO)C(=O)N[C@H]1C(=O)N[C@@H](C)C(=O)N[C@@H](CCCCN)C(=O)N[C@@H]([C@@H](C)CC)C(=O)O[C@H]1C)[C@@H](C)CC`, 2 µg/mL (≈ 1.53 µM); in that of `CC[C@@H](C)[C@H]1NC(=O)[C@H](CCCNC(=N)N)NC(=O)[C@H](C)NC(=O)[C@H](NC(=O)[C@@H](N)CO)[C@H](C)CC1=O`, greater than 32 µg/mL.
With `CC[C@@H](C)[C@@H](NC(=O)[C@@H](CCC(N)=O)NC(=O)[C@H](CO)NC(=O)[C@@H](NC(=O)[C@@H](Cc1ccccc1)NC)[C@@H](C)CC)C(=O)N[C@H](C(=O)N[C@@H](CO)C(=O)N[C@H]1C(=O)N[C@@H](C)C(=O)N[C@@H](CCCCN)C(=O)N[C@@H]([C@@H](C)CC)C(=O)O[C@H]1C)[C@@H](C)CC` the figure was 1 µg/mL (≈ 0.822 µM); with `CC[C@@H](C)[C@@H](NC(=O)[C@@H](CCC(N)=O)NC(=O)[C@H](CO)NC(=O)[C@@H](NC(=O)[C@@H](Cc1ccccc1)NC)[C@@H](C)CC)C(=O)N[C@H](C(=O)O)[C@@H](C)CC`, greater than 32 µg/mL; with `CCCc1ccc(-c2ccc(C[C@@H](N)C(=O)N[C@H](C(=O)N[C@@H](CO)C(=O)N[C@H](CCC(N)=O)C(=O)N[C@@H](C(=O)N[C@H](C(=O)N[C@@H](CO)C(=O)N[C@H]3C(=O)N[C@@H](C)C(=O)N[C@@H](CCCCN)C(=O)N[C@@H]([C@@H](C)CC)C(=O)O[C@H]3C)[C@@H](C)CC)[C@H](C)CC)[C@@H](C)CC)cc2)cc1`, 0.5 µg/mL (≈ 0.379 µM).
`CC[C@@H](C)[C@@H](NC(=O)[C@@H](CCC(N)=O)NC(=O)[C@H](CO)NC(=O)[C@@H](NC(=O)[C@H](N)Cc1ccc(O)cc1)[C@@H](C)CC)C(=O)N[C@H](C(=O)N[C@@H](CO)C(=O)N[C@H]1C(=O)N[C@@H](C)C(=O)N[C@@H](CCCNC(=N)N)C(=O)N[C@@H]([C@@H](C)CC)C(=O)O[C@H]1C)[C@@H](C)CC` came in with an MIC greater than 32 µg/mL.
In the case of `CC[C@@H](C)[C@@H](NC(=O)[C@@H](CCC(N)=O)NC(=O)[C@H](CO)NC(=O)[C@@H](NC(=O)[C@H](N)Cc1ccc(-c2ccccc2)cc1)[C@@H](C)CC)C(=O)N[C@H](C(=O)N[C@@H](CO)C(=O)N[C@H]1C(=O)N[C@@H](C)C(=O)N[C@@H](CCCNC(=N)N)C(=O)N[C@@H]([C@@H](C)CC)C(=O)O[C@H]1C)[C@@H](C)CC` it was 1 µg/mL (≈ 0.765 µM); in that of `CC[C@@H](C)[C@@H](NC(=O)[C@@H](CCC(N)=O)NC(=O)[C@H](CO)NC(=O)[C@@H](NC(=O)[C@H](N)Cc1ccc(-c2ccc(-c3ccccc3)cc2)cc1)[C@@H](C)CC)C(=O)N[C@H](C(=O)N[C@@H](CO)C(=O)N[C@H]1C(=O)N[C@@H](C)C(=O)N[C@@H](CCCCN)C(=O)N[C@@H]([C@@H](C)CC)C(=O)O[C@H]1C)[C@@H](C)CC`, 1 µg/mL (≈ 0.738 µM); in that of `CC[C@@H](C)[C@@H](NC(=O)[C@@H](CCC(N)=O)NC(=O)[C@H](CO)NC(=O)[C@@H](NC(=O)[C@H](N)Cc1ccc(C)cc1)[C@@H](C)CC)C(=O)N[C@H](C(=O)N[C@@H](CO)C(=O)N[C@H]1C(=O)N[C@@H](C)C(=O)N[C@@H](CCCNC(=N)N)C(=O)N[C@@H]([C@@H](C)CC)C(=O)O[C@H]1C)[C@@H](C)CC`, 2 µg/mL (≈ 1.61 µM).
In turn, `CC[C@@H](C)[C@@H](NC(=O)[C@@H](CCCN)NC(=O)[C@H](CO)NC(=O)[C@@H](NC(=O)[C@H](N)Cc1ccc(-c2ccccc2)cc1)[C@@H](C)CC)C(=O)N[C@H](C(=O)N[C@@H](CO)C(=O)N[C@H]1C(=O)N[C@@H](C)C(=O)N[C@@H](CCCCN)C(=O)N[C@@H]([C@@H](C)CC)C(=O)O[C@H]1C)[C@@H](C)CC` registered an MIC of 2 µg/mL (≈ 1.58 µM).
On to `CC[C@@H](C)[C@@H](NC(=O)[C@@H](CCC(N)=O)NC(=O)[C@H](CO)NC(=O)[C@@H](NC(=O)[C@@H](Cc1ccccc1)NC(=O)CN1CCOCC1)[C@@H](C)CC)C(=O)N[C@H](C(=O)N[C@@H](CO)C(=O)N[C@H]1C(=O)N[C@@H](C)C(=O)N[C@@H](CCCNC(=N)N)C(=O)N[C@@H]([C@@H](C)CC)C(=O)O[C@H]1C)[C@@H](C)CC`, for which the MIC was greater than 32 µg/mL.
